Measured values as given in ChEMBL document CHEMBL5058577, “EUbOPEN Chemogenomics Library 2 (Multiplex)” (2022).

Tested on: HEK-293T
Assay: Multiplex assay against HEK293T
Format: toxicity, cell-based
Settings: human
Summary of the method: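 Hoechst33342, BioTracker Green Microtubule Cytoskeleton Dye, MitoTracker Red and Annexin V Alexa Fluor 680 were added to live cells at seeding, and imaging on a CQ1 microscope at 37°C and 5% CO2 followed compound addition. Gating by CellPathfinder machine learning separated cells into Hoechst high-intensity objects or normal cells, then normal cells into healthy, pyknosed or fragmented nuclei, then pyknosed cells into mitotic or apoptotic. Per cents of healthy-nucleus cells are reported for the tubulin, mitochondrial-mass and membrane-permeability phenotypes.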

[1] = 12 h, 1 µM, compound concentration 1 uM, replicate 1
[2] = 12 h, 1 µM, compound concentration 1 uM, replicate 2
[3] = 12 h, 10 µM, compound concentration 10 uM, replicate 1
[4] = 12 h, 10 µM, compound concentration 10 uM, replicate 2
[5] = 24 h, 1 µM, compound concentration 1 uM, replicate 1
[6] = 24 h, 1 µM, compound concentration 1 uM, replicate 2
[7] = 24 h, 10 µM, compound concentration 10 uM, replicate 1
[8] = 24 h, 10 µM, compound concentration 10 uM, replicate 2
[9] = 48 h, 1 µM, compound concentration 1 uM, replicate 1
[10] = 48 h, 1 µM, compound concentration 1 uM, replicate 2
[11] = 48 h, 10 µM, compound concentration 10 uM, replicate 1
[12] = 48 h, 10 µM, compound concentration 10 uM, replicate 2

SMILES: Oc1c(CN2CCN(c3ccccn3)CC2)cc(Cl)c2cccnc12
- Population Apoptotic (%) [1]: 30%
- Population Fragmented Nuclei (%) [1]: 6%
- Population Healthy Nuclei (%) [1]: 83%
- Population Hoechst High Intensity Objects (%) [1]: 7%
- Population Membrane Permeable-Phenotype (%) [1]: 0%
- Population Mitochondria Different-Phenotype (%) [1]: 44%
- Population Mitotic Cells (%) [1]: 70%
- Population Normal (%) [1]: 92%
- Population Pyknosed Nuclei (%) [1]: 10%
- Population Tubulin-Different-Phenotype (%) [1]: 34%
- Total Cell Count [1]: 424
- Population Apoptotic (%) [2]: 45%
- Population Fragmented Nuclei (%) [2]: 5%
- Population Healthy Nuclei (%) [2]: 80%
- Population Mitochondria Different-Phenotype (%) [2]: 59%
- Population Mitotic Cells (%) [2]: 54%
- Population Pyknosed Nuclei (%) [2]: 13%
- Population Tubulin-Different-Phenotype (%) [2]: 20%
- Total Cell Count [2]: 354
- Population Apoptotic (%) [3]: 71%
- Population Fragmented Nuclei (%) [3]: 16%
- Population Healthy Nuclei (%) [3]: 64%
- Population Hoechst High Intensity Objects (%) [3]: 11%
- Population Membrane Permeable-Phenotype (%) [3]: 0%
- Population Mitochondria Different-Phenotype (%) [3]: 64%
- Population Mitotic Cells (%) [3]: 28%
- Population Normal (%) [3]: 88%
- Population Pyknosed Nuclei (%) [3]: 18%
- Population Tubulin-Different-Phenotype (%) [3]: 20%
- Total Cell Count [3]: 197
- Population Apoptotic (%) [4]: 73%
- Population Fragmented Nuclei (%) [4]: 18%
- Population Healthy Nuclei (%) [4]: 69%
- Population Hoechst High Intensity Objects (%) [4]: 6%
- Population Mitochondria Different-Phenotype (%) [4]: 70%
- Population Mitotic Cells (%) [4]: 26%
- Population Normal (%) [4]: 93%
- Population Pyknosed Nuclei (%) [4]: 12%
- Population Tubulin-Different-Phenotype (%) [4]: 32%
- Total Cell Count [4]: 327
- Population Apoptotic (%) [5]: 34%
- Population Fragmented Nuclei (%) [5]: 6%
- Population Healthy Nuclei (%) [5]: 84%
- Population Hoechst High Intensity Objects (%) [5]: 3%
- Population Membrane Permeable-Phenotype (%) [5]: 0%
- Population Mitochondria Different-Phenotype (%) [5]: 22%
- Population Mitotic Cells (%) [5]: 65%
- Population Normal (%) [5]: 96%
- Population Pyknosed Nuclei (%) [5]: 9%
- Population Tubulin-Different-Phenotype (%) [5]: 23%
- Total Cell Count [5]: 529
- Population Apoptotic (%) [6]: 33%
- Population Fragmented Nuclei (%) [6]: 7%
- Population Mitochondria Different-Phenotype (%) [6]: 40%
- Population Mitotic Cells (%) [6]: 66%
- Population Pyknosed Nuclei (%) [6]: 8%
- Population Tubulin-Different-Phenotype (%) [6]: 13%
- Total Cell Count [6]: 427
- Population Apoptotic (%) [7]: 93%
- Population Fragmented Nuclei (%) [7]: 18%
- Population Healthy Nuclei (%) [7]: 65%
- Population Hoechst High Intensity Objects (%) [7]: 13%
- Population Membrane Permeable-Phenotype (%) [7]: 1%
- Population Mitochondria Different-Phenotype (%) [7]: 65%
- Population Mitotic Cells (%) [7]: 6%
- Population Normal (%) [7]: 86%
- Population Pyknosed Nuclei (%) [7]: 15%
- Population Tubulin-Different-Phenotype (%) [7]: 19%
- Total Cell Count [7]: 227
- Population Apoptotic (%) [8]: 81%
- Population Fragmented Nuclei (%) [8]: 21%
- Population Healthy Nuclei (%) [8]: 63%
- Population Hoechst High Intensity Objects (%) [8]: 7%
- Population Mitochondria Different-Phenotype (%) [8]: 78%
- Population Mitotic Cells (%) [8]: 18%
- Population Normal (%) [8]: 92%
- Population Tubulin-Different-Phenotype (%) [8]: 34%
- Total Cell Count [8]: 354
- Population Apoptotic (%) [9]: 29%
- Population Fragmented Nuclei (%) [9]: 12%
- Population Healthy Nuclei (%) [9]: 80%
- Population Hoechst High Intensity Objects (%) [9]: 3%
- Population Membrane Permeable-Phenotype (%) [9]: 0%
- Population Mitochondria Different-Phenotype (%) [9]: 22%
- Population Mitotic Cells (%) [9]: 70%
- Population Normal (%) [9]: 96%
- Population Pyknosed Nuclei (%) [9]: 6%
- Population Tubulin-Different-Phenotype (%) [9]: 16%
- Total Cell Count [9]: 689
- Population Apoptotic (%) [10]: 31%
- Population Fragmented Nuclei (%) [10]: 10%
- Population Healthy Nuclei (%) [10]: 83%
- Population Mitochondria Different-Phenotype (%) [10]: 17%
- Population Mitotic Cells (%) [10]: 68%
- Population Pyknosed Nuclei (%) [10]: 5%
- Population Tubulin-Different-Phenotype (%) [10]: 10%
- Total Cell Count [10]: 518
- Population Apoptotic (%) [11]: 83%
- Population Fragmented Nuclei (%) [11]: 23%
- Population Healthy Nuclei (%) [11]: 44%
- Population Hoechst High Intensity Objects (%) [11]: 25%
- Population Membrane Permeable-Phenotype (%) [11]: 0%
- Population Mitochondria Different-Phenotype (%) [11]: 60%
- Population Mitotic Cells (%) [11]: 16%
- Population Normal (%) [11]: 74%
- Population Pyknosed Nuclei (%) [11]: 31%
- Population Tubulin-Different-Phenotype (%) [11]: 30%
- Total Cell Count [11]: 204
- Population Apoptotic (%) [12]: 94%
- Population Fragmented Nuclei (%) [12]: 28%
- Population Healthy Nuclei (%) [12]: 49%
- Population Hoechst High Intensity Objects (%) [12]: 14%
- Population Mitochondria Different-Phenotype (%) [12]: 81%
- Population Mitotic Cells (%) [12]: 5%
- Population Normal (%) [12]: 85%
- Population Pyknosed Nuclei (%) [12]: 22%
- Population Tubulin-Different-Phenotype (%) [12]: 42%
- Total Cell Count [12]: 295

SMILES: CCOc1c2c(c(OCC)c3ncccc13)CN(c1ccc(CS(=O)(=O)NC(=O)Cc3ccccc3OC)cc1C)C2=O
- Population Apoptotic (%) [1]: 33%
- Population Fragmented Nuclei (%) [1]: 3%
- Population Healthy Nuclei (%) [1]: 81%
- Population Hoechst High Intensity Objects (%) [1]: 6%
- Population Membrane Permeable-Phenotype (%) [1]: 0%
- Population Mitochondria Different-Phenotype (%) [1]: 43%
- Population Mitotic Cells (%) [1]: 66%
- Population Normal (%) [1]: 93%
- Population Pyknosed Nuclei (%) [1]: 14%
- Population Tubulin-Different-Phenotype (%) [1]: 31%
- Total Cell Count [1]: 356
- Population Apoptotic (%) [2]: 35%
- Population Fragmented Nuclei (%) [2]: 5%
- Population Healthy Nuclei (%) [2]: 82%
- Population Hoechst High Intensity Objects (%) [2]: 5%
- Population Mitochondria Different-Phenotype (%) [2]: 54%
- Population Mitotic Cells (%) [2]: 64%
- Population Normal (%) [2]: 94%
- Population Pyknosed Nuclei (%) [2]: 12%
- Population Tubulin-Different-Phenotype (%) [2]: 16%
- Total Cell Count [2]: 355
- Population Apoptotic (%) [3]: 45%
- Population Fragmented Nuclei (%) [3]: 9%
- Population Healthy Nuclei (%) [3]: 78%
- Population Hoechst High Intensity Objects (%) [3]: 4%
- Population Membrane Permeable-Phenotype (%) [3]: 0%
- Population Mitochondria Different-Phenotype (%) [3]: 49%
- Population Mitotic Cells (%) [3]: 54%
- Population Normal (%) [3]: 95%
- Population Pyknosed Nuclei (%) [3]: 12%
- Population Tubulin-Different-Phenotype (%) [3]: 34%
- Total Cell Count [3]: 367
- Population Apoptotic (%) [4]: 53%
- Population Fragmented Nuclei (%) [4]: 7%
- Population Healthy Nuclei (%) [4]: 76%
- Population Hoechst High Intensity Objects (%) [4]: 9%
- Population Mitochondria Different-Phenotype (%) [4]: 72%
- Population Mitotic Cells (%) [4]: 46%
- Population Normal (%) [4]: 90%
- Population Pyknosed Nuclei (%) [4]: 16%
- Population Tubulin-Different-Phenotype (%) [4]: 29%
- Total Cell Count [4]: 362
- Population Apoptotic (%) [5]: 35%
- Population Fragmented Nuclei (%) [5]: 11%
- Population Healthy Nuclei (%) [5]: 73%
- Population Hoechst High Intensity Objects (%) [5]: 5%
- Population Membrane Permeable-Phenotype (%) [5]: 0%
- Population Mitochondria Different-Phenotype (%) [5]: 28%
- Population Mitotic Cells (%) [5]: 64%
- Population Normal (%) [5]: 94%
- Population Pyknosed Nuclei (%) [5]: 14%
- Population Tubulin-Different-Phenotype (%) [5]: 20%
- Total Cell Count [5]: 462
- Population Apoptotic (%) [6]: 27%
- Population Fragmented Nuclei (%) [6]: 5%
- Population Healthy Nuclei (%) [6]: 85%
- Population Hoechst High Intensity Objects (%) [6]: 3%
- Population Mitochondria Different-Phenotype (%) [6]: 27%
- Population Mitotic Cells (%) [6]: 72%
- Population Normal (%) [6]: 96%
- Population Pyknosed Nuclei (%) [6]: 8%
- Population Tubulin-Different-Phenotype (%) [6]: 10%
- Total Cell Count [6]: 473
- Population Apoptotic (%) [7]: 18%
- Population Fragmented Nuclei (%) [7]: 10%
- Population Healthy Nuclei (%) [7]: 75%
- Population Hoechst High Intensity Objects (%) [7]: 4%
- Population Membrane Permeable-Phenotype (%) [7]: 0%
- Population Mitochondria Different-Phenotype (%) [7]: 36%
- Population Mitotic Cells (%) [7]: 81%
- Population Normal (%) [7]: 95%
- Population Pyknosed Nuclei (%) [7]: 14%
- Population Tubulin-Different-Phenotype (%) [7]: 28%
- Total Cell Count [7]: 446
- Population Apoptotic (%) [8]: 32%
- Population Fragmented Nuclei (%) [8]: 8%
- Population Healthy Nuclei (%) [8]: 82%
- Population Hoechst High Intensity Objects (%) [8]: 8%
- Population Membrane Permeable-Phenotype (%) [8]: 1%
- Population Mitochondria Different-Phenotype (%) [8]: 49%
- Population Mitotic Cells (%) [8]: 67%
- Population Normal (%) [8]: 91%
- Population Pyknosed Nuclei (%) [8]: 9%
- Population Tubulin-Different-Phenotype (%) [8]: 17%
- Total Cell Count [8]: 481
- Population Apoptotic (%) [9]: 29%
- Population Fragmented Nuclei (%) [9]: 13%
- Population Healthy Nuclei (%) [9]: 79%
- Population Hoechst High Intensity Objects (%) [9]: 3%
- Population Membrane Permeable-Phenotype (%) [9]: 0%
- Population Mitochondria Different-Phenotype (%) [9]: 20%
- Population Mitotic Cells (%) [9]: 70%
- Population Normal (%) [9]: 96%
- Population Pyknosed Nuclei (%) [9]: 6%
- Population Tubulin-Different-Phenotype (%) [9]: 13%
- Total Cell Count [9]: 822
- Population Apoptotic (%) [10]: 33%
- Population Fragmented Nuclei (%) [10]: 11%
- Population Healthy Nuclei (%) [10]: 83%
- Population Hoechst High Intensity Objects (%) [10]: 1%
- Population Mitochondria Different-Phenotype (%) [10]: 14%
- Population Mitotic Cells (%) [10]: 66%
- Population Normal (%) [10]: 98%
- Population Pyknosed Nuclei (%) [10]: 5%
- Population Tubulin-Different-Phenotype (%) [10]: 7%
- Total Cell Count [10]: 770
- Population Apoptotic (%) [11]: 41%
- Population Fragmented Nuclei (%) [11]: 13%
- Population Healthy Nuclei (%) [11]: 78%
- Population Hoechst High Intensity Objects (%) [11]: 4%
- Population Membrane Permeable-Phenotype (%) [11]: 1%
- Population Mitochondria Different-Phenotype (%) [11]: 32%
- Population Mitotic Cells (%) [11]: 58%
- Population Normal (%) [11]: 95%
- Population Pyknosed Nuclei (%) [11]: 8%
- Population Tubulin-Different-Phenotype (%) [11]: 16%
- Total Cell Count [11]: 631
- Population Apoptotic (%) [12]: 33%
- Population Fragmented Nuclei (%) [12]: 12%
- Population Healthy Nuclei (%) [12]: 81%
- Population Hoechst High Intensity Objects (%) [12]: 3%
- Population Membrane Permeable-Phenotype (%) [12]: 0%
- Population Mitochondria Different-Phenotype (%) [12]: 22%
- Population Mitotic Cells (%) [12]: 66%
- Population Normal (%) [12]: 96%
- Population Pyknosed Nuclei (%) [12]: 6%
- Population Tubulin-Different-Phenotype (%) [12]: 11%
- Total Cell Count [12]: 724
